Our source for the outcome values is PubChem BioAssay AID623869 (Vanderbilt High Throughput Screening Facility, 2012).

Structures are written as SMILES. Out of some 2,100 compounds screened, about 75 (4%) were called active.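 Rule for the calls: active = calcium fluorescence trace judged by eye to show a response, as agonist, enhancer of the glutamate response, or inhibitor; inactive = trace judged by eye to show no response.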 The entries come from a sample that favours actives as a whole.

Metabotropic glutamate receptor 8 (Rattus norvegicus), sequence (P70579 whole entry, looked up): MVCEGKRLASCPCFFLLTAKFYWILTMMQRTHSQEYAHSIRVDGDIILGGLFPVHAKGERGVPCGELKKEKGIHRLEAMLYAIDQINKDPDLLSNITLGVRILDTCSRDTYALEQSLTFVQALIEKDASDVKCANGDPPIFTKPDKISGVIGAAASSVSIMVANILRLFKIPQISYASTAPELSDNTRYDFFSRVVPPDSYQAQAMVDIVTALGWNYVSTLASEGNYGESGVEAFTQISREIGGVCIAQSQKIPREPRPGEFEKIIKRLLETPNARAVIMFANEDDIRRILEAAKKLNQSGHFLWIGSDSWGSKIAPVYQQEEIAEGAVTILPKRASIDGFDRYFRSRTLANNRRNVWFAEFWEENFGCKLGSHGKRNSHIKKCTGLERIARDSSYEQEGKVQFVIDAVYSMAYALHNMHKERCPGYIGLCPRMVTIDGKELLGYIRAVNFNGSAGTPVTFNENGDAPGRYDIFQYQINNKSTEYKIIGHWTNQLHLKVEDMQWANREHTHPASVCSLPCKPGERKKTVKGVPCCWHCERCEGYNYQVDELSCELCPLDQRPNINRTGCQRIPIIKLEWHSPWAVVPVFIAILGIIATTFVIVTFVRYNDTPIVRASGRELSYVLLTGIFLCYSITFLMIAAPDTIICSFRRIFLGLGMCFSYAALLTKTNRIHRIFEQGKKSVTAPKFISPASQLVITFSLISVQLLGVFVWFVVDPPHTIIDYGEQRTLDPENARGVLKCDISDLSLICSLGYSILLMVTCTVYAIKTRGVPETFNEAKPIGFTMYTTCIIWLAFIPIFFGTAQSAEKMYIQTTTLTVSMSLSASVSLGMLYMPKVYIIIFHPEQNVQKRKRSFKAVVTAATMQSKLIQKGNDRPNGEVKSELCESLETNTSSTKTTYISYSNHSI

For the assay, the target named is Metabotropic glutamate receptor 8 (Rattus norvegicus) (UniProt P70579). Put plainly: rat mGlu8 modulation via Gqi9 calcium signal, confirmation, counter-screen for GIRK activator project, cell-based, HEK293 rmGlu8, Gqi9 chimera, Fluo-4 calcium (AID 623869). Particulars: HEK293 rmGlu8/Gqi9 calcium flux, Fluo-4 fluorescence; glutamate at EC20 added after compound. An outline of the steps:
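system = HEK-293 cells stably expressing rat mGlu8, plus transient chimeric Gqi9 | measured by = Fluo-4 calcium fluorescence, 1 Hz | timing = compound pre-exposure 4 min, post-glutamate read 2 min | measure = F/F0 fluorescence traces judged visually for each well | medium = HEPES-buffered HBSS at pH 7.4 | doses = single compound addition from 20 µM solution, 0.2% DMSO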
On the technique in general: A counterscreen serves to expose hits that act by an unwanted route or on another target.
As for `COc1ccc(/C=C2\SC(=O)NC2=S)cc1OC`, the outcome was “active; 2”.

Regarding `C=CCCCCCCCCc1nc(=S)[nH][nH]1`, the outcome was “inactive; 0”.

As for `CC12CC3CC(C)(C1)CC(C(=O)NC(=S)N1CCCCC1)(C3)C2`, the outcome was “inactive; 0”.

`S=c1[nH]nc(-c2ccccn2)n1/N=C/c1ccc(Br)s1`: the outcome is “inactive; 0”.

Regarding `CCc1cccc(NC(=O)CSC2=NS(=O)(=O)c3ccccc32)c1`, the outcome was “inactive; 0”.

Turning to `Cc1ccc(C(=O)CC(=O)c2cc(Cl)ccc2O)cc1`, the outcome is “inactive; 0”.

As for `CCC(=O)N1CCN(c2ccccc2NC(=O)COc2cccc(C)c2)CC1`, the outcome is “inactive; 0”.

With `Cc1ccccc1NC(=S)NC(=O)c1cncc(Br)c1`, the outcome is “inactive; 0”.

As for `O=C(NC(=S)N(CCCCO)C1CCCCC1)c1sc2ccccc2c1Cl`, the outcome was “inactive; 0”.

On to `S=c1nc(-c2ccc(Br)cc2)oc2c1CCCC2`, for which the outcome was “inactive; 0”.

`O=C(NC(=S)N(Cc1ccccc1)Cc1ccccc1)c1ccccc1F`: the outcome is “inactive; 0”.

`CCCOC(=S)NC(=O)c1sc2ccccc2c1Cl`: the outcome was “inactive; 0”.

As for `Cc1ccc(NC(=S)c2nc3ccccc3[nH]2)c(C)c1`, the outcome is “inactive; 0”.

On to `O=C1NC(=S)SC1=C1CCCCCC1`, for which the outcome is “inactive; 0”.

Turning to `Cc1ccc(/C=N/n2c(-c3cccs3)n[nH]c2=S)cc1`, the outcome was “inactive; 0”.

Take `O=[N+]([O-])c1ccc(/C=N/NC(=S)Nc2ccccc2F)o1`: the outcome was “inactive; 0”.

With `CC(C)CNC(=S)NC(=O)c1ccc(Cl)cc1Cl`, the outcome was “inactive; 0”.

Consider `CCOc1ccc(-c2nc(-c3ccc(OC)c(OC)c3)no2)cc1OCC`, for which the outcome was “inactive; 0”.

Consider `CC(C)(C)c1ccc(C(=O)NC(=S)Nc2nc3c(s2)CCCC3)cc1`, for which the outcome was “active; 2”.

On to `O=C(Nc1nnc(-c2ccc3c(c2)CCCC3)o1)c1ccccc1`, for which the outcome was “inactive; 4”.

Consider `Cc1ccccc1C(=O)NNC(=S)NC(=O)COc1ccccc1`, for which the outcome is “active; 1”.

For the compound `Fc1cccc2sc(Nc3nnc(-c4ccco4)o3)nc12`, the outcome was “inactive; 0”.

Turning to `Cc1cc(C(=O)CSc2n[nH]c(N)n2)c(C)n1-c1cc(F)ccc1F`, the outcome was “inactive; 0”.

With `Cc1ccc(OCC(=O)NNC(=O)C(C)Sc2ncnc3sc(C)c(C)c23)cc1` (centres undefined), the outcome is “inactive; 0”.

Consider `O=C(NC(Nc1nc2ccc([N+](=O)[O-])cc2s1)(C(F)(F)F)C(F)(F)F)c1ccccc1Cl`, for which the outcome is “active; -1”.

For `COC(=O)c1onc(C(=O)c2ccccc2)c1C(=O)OC`, the outcome was “inactive; 0”.

Consider `O=C1OCCC1Sc1nc2cc(Cl)ccc2n1Cc1ccccc1` (centres undefined), for which the outcome is “active; 2”.

As for `Cc1ccc(Nc2cc(C)nn2-c2nc(C)cc(=O)[nH]2)cc1`, the outcome is “active; -1”.

For `O=C(NC(=S)NCCc1ccccc1)c1ccccc1`, the outcome was “inactive; 0”.

`COc1ccc2nc(/N=C/c3c(C)[nH]n(-c4ccc(C)cc4C)c3=O)sc2c1`: the outcome is “inactive; 2”.

`CCN(c1ccccc1)S(=O)(=O)c1ccc(NC(=S)NC(=O)c2ccc(Br)o2)cc1`: the outcome was “inactive; 0”.

`O=C(NC(=S)NCCc1ccccc1)c1ccco1`: the outcome is “inactive; 0”.

Take `CCCN(CCC)CCCNC(=O)c1cc2c(=O)n(C)c3ccccc3c2n1C`: the outcome is “inactive; 0”.

On to `COc1ccc(/C=N\NC(=S)SCN2C(=O)C3CCC(C)(C2=O)C3(C)C)cc1` (centres undefined), for which the outcome is “inactive; 0”.

`O=C(N/N=C/c1ccccn1)c1ccc(Br)cc1`: the outcome is “inactive; 0”.

`O=C1c2ccccc2NC(c2ccc(-c3cccc(Cl)c3)o2)N1O` (centres undefined): the outcome was “inactive; 0”.

For `Cc1ccc(-n2ncc3c(SCc4ccccc4)ncnc32)cc1`, the outcome is “inactive; 0”.

For the compound `Cc1cccc(C)c1NC(=S)NC(=O)CCc1ccccc1`, the outcome is “inactive; 0”.

Regarding `Cc1ccccc1NC(=S)NC(=O)CCc1ccccc1`, the outcome is “inactive; 0”.

Turning to `CCOc1ccc(-c2nc(-c3cccnc3)no2)cc1OCC`, the outcome is “active; 2”.

With `Cc1[nH]n2c(=O)cc(C(C)(C)C)nc2c1-c1ccccc1`, the outcome was “inactive; 0”.

`CCc1ccc2c(c1)c(N=NC1=NC(=O)CS1)c(O)n2C`: the outcome was “inactive; 0”.

Regarding `COc1ccc(-c2nnc3sc(C4CCCCC4)nn23)cc1OC`, the outcome was “active; 2”.

Take `CCOc1ccc(-c2nc(-c3ccncc3)no2)cc1OCC`: the outcome was “inactive; 0”.

`Cc1ccc(NC(=O)CSC(N)=O)cc1Cl`: the outcome was “inactive; 0”.

As for `Fc1ccc2nc(-c3ccccc3)nc(SCc3nnc(-c4ccccc4)o3)c2c1`, the outcome was “inactive; 0”.

`O=C(NC(=S)N1CCN(c2ccc(Cl)cc2[N+](=O)[O-])CC1)c1ccco1`: the outcome was “inactive; 0”.

Consider `Cc1ccc(C)c(OCC(=O)Nc2nc3ccc([N+](=O)[O-])cc3s2)c1C`, for which the outcome was “inactive; 0”.

For the compound `O=C(NC(=S)Nc1ccc(Oc2ccc(Cl)cc2)cc1)c1ccccc1`, the outcome was “inactive; 0”.

For `CC(=O)c1c(C)[nH]c(C(=O)CSc2ncnc3sc(-c4ccccc4)cc23)c1C`, the outcome was “inactive; 0”.

As for `CCCCOC(=S)NC(=O)c1sc2ccccc2c1Cl`, the outcome was “inactive; 0”.

In the case of `COc1ccc(-c2nnc(CSc3nc4ccccc4c(=O)n3C)o2)cc1OC`, the outcome was “active; 2”.

`COc1cc(/C=C(\C#N)C(=O)Nc2cccnc2)ccc1OC(C)C`: the outcome is “active; 2”.

In the case of `COc1cc(/C=C2\S/C(=N/S(=O)(=O)c3ccc(C)cc3)NC2=O)c([N+](=O)[O-])cc1OC`, the outcome was “active; 2”.

Turning to `CC1=NCCN1S(=O)(=O)c1cc(Cl)ccc1Cl`, the outcome is “inactive; 0”.

Regarding `O=S(=O)(Nc1ccccc1N1CCCCC1)c1ccc(Cl)s1`, the outcome is “inactive; 0”.

For `O=C1Nc2ccccc2C12OCC1(CO2)COC2(OC1)C(=O)Nc1ccccc12` (centres undefined), the outcome was “active; 2”.

Turning to `Cc1cccc(NC(=S)NNC(=O)c2csc3c2CCCC3)c1`, the outcome is “inactive; 0”.

As to `COC(=O)c1ccc(-n2c(C)cc(C(=O)CSc3ccc(NC(C)=O)cc3)c2C)cc1`, the outcome is “active; 2”.

In the case of `S=C(Nc1ccccc1Cl)Nc1ccc(Cl)cc1Cl`, the outcome was “inactive; 0”.

`COc1cc(NC(=O)C(=O)NNC(=O)C2CCCCC2)c(OC)cc1Cl`: the outcome is “inactive; 0”.

Take `FC(F)(F)c1cccc(NC(=S)NC2CCCC2)c1`: the outcome was “active; -1”.

In the case of `Cc1ccc(C(=O)Nc2nc(-c3ccccc3)c(-c3ccccc3)o2)cc1`, the outcome is “inactive; 0”.

Turning to `N#C/C(=C/C=C/c1ccccc1)C(=O)Nc1ccccc1`, the outcome is “inactive; 0”.

Consider `Cc1ccc(NC(=S)c2nc3ccccc3[nH]2)cc1`, for which the outcome is “inactive; 0”.

For `Cc1ccccc1C(=O)NNC(=S)NC(=O)c1ccccc1`, the outcome is “active; 1”.

Take `CCc1cc2cccc(C)c2nc1SCC(=O)c1ccc(NC(C)=O)cc1`: the outcome is “inactive; 0”.

Turning to `Cc1cc(NC(=O)c2c(F)cccc2Cl)n(-c2nc3ccccc3[nH]2)n1`, the outcome was “inactive; 0”.

As to `O=C(NC(=S)N1CCN(c2ccc(C(F)(F)F)cc2[N+](=O)[O-])CC1)c1cccs1`, the outcome was “inactive; 0”.
